V1aR counter – counter-screen for oxytocin receptor agonists: human V1a receptor agonists; 320,000 tested, 0.25% active; P37288; activation, % at 3 µM; CHO-V1R cells, Fluo-8 calcium fluorescence, agonist mode; 0% DMSO, 100% 3 nM vasopressin;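 active = activation above the mean activation of all tested compounds plus 3 SD, per screening run, cut at about 20% in these data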;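 note: signal is peak over basal fluorescence ratio across a 100 second FLIPR read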
Target sequence (P37288 whole entry, looked up): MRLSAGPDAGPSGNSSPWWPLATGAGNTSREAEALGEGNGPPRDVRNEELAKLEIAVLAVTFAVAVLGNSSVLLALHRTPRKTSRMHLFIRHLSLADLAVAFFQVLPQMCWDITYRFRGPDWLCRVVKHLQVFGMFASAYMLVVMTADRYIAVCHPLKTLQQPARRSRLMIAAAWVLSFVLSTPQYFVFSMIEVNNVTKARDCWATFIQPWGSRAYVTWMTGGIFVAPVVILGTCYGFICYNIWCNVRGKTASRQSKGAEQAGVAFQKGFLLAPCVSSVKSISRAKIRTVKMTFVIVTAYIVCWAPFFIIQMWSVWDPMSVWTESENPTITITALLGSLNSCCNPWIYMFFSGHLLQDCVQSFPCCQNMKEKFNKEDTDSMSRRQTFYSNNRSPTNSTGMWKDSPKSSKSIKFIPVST
zfTRPN1 agonist – activates the zebrafish TRPN1 channel; HEK293 zebrafish TRPN1-YFP, Fluo-8 calcium fluorescence; 100% = response to 87 µM carbachol; activation, % at 3 µM; 220,000 tested, 0.18% active; AID 1424;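 active = activation above its plate's cutoff, the mean activation of test wells on that plate plus 3 SD, cut at about 19% in these data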;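 note: 0% = DMSO alone and 100% = 87 µM carbachol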
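Assay system: Zebrafish TRPN1-YFP in HEK293 cells | Incubation: Dye loading 1 h at 37 °C, then 30 min room temperature | Measured by: Kinetic Fluo-8 fluorescence, ex 470-495, em 515-575 nm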
OXTR agonist – activates the human oxytocin receptor | 320,000 tested, 0.32% active | activation, % at 3 µM | AID 2435 | CHO-OTR cells, Fluo-8 calcium fluorescence; normalized: DMSO 0%, oxytocin 100%;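 active = activation above the mean of all tested compounds plus 3 SD, cutoff set per screening run, cut at about 20% in these data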;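 note: peak over basal fluorescence ratio from a 100 s FLIPR kinetic read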
TRPML3 ag – agonists of human TRPML3 channel; Q8TDD5; HEK293 TRPML3-YFP, Fluo-8 calcium fluorescence; 100% = the carbachol control signal; activation, % at 3 µM; 220,000 tested, 0.29% active;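 active = activation above its plate's cutoff, the mean activation of the plate's test wells plus 3 SD, cut at about 12% in these data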;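 note: 0% = DMSO only wells and 100% = carbachol wells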
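Material: HEK293 cells stably carrying human TRPML3-YFP; compound dosing: single dose, 3 µM final nominal compound, 0.3% DMSO final; incubation: 1-h 37 °C dye load, 5-s basal, 120-s post-compound reads; technique: Fluo-8 intracellular calcium fluorescence, excitation 470-495 nm, emission 515-575 nm; read-out basis: percent activation from peak-to-basal fluorescence ratio, scaled between DMSO and carbachol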
OXTR potentiator – human OXTR potentiation. activation, % at 3 µM. 320,000 tested, 0.061% active. AID 2445. CHO-OTR cells, Fluo-8 calcium fluorescence, potentiator mode; 0% = oxytocin EC15, 100% = EC100. P30559;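 active = activation above that plate's cutoff, the mean activation of tested compounds plus 3 SD, cut at about 6.6% in these data, passing the limit was not always enough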;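 note: 100% uses oxytocin at 75 nM as the full agonist control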
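Assay system: CHO-OTR cells, human receptor / Also added: oxytocin at about EC15, sub-maximal agonist stimulus / Dosing: single dose, 3.0 µM nominal final compound concentration / Incubation: 6 min pre-incubation, 100 s read / Technique: Fluo-8 calcium dye fluorescence / Read-out: % activation vs EC15 and EC100 oxytocin / Benchmarks: EC15 oxytocin low, 75 nM oxytocin high / Replicates: singlicate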
OXTR ag confirm – confirmation of human oxytocin receptor agonists. shares compounds with OXTR agonist. CHO-OTR cells, Fluo-8 calcium fluorescence, agonist. activation, % at 3 µM. 390 tested, 20% active;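 active = mean activation above about 20% derived from the earlier single-dose screen, limit read from the data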;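 note: peak over minimum fluorescence ratio per well during a 100 second FLIPR read; 0% = DMSO alone and 100% = oxytocin high control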
V1R ag counter 3x – activates V1a receptor in oxytocin agonist counter-screen; shares compounds with OXTR agonist; activation, % at 3 µM; CHO-V1R cells, Fluo-8 calcium fluorescence; 390 tested, 10% active;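 active = mean activation over triplicate exceeds the hit threshold set in the earlier primary screen, cut at about 20% in these data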;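 note: peak over basal fluorescence ratio within a 100 second read; 0% = DMSO alone and 100% = 3 nM vasopressin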
Active calls of the source: *; . = not tested or not shown. Most compounds without a hit are left out; they make up all but 0.55% or so of the library.

SMILES | V1aR counter | zfTRPN1 agonist | OXTR agonist | TRPML3 ag | OXTR potentiator | OXTR ag confirm | V1R ag counter 3x
Cn1nccc1C(=O)N1CCC(Cc2ccccc2)CC1 | 4 | . | 2 | . | 1 | . | .
CN(C(=O)C1CCCC1)C1CCS(=O)(=O)C1 (configuration not stated) | 1 | . | 0 | . | 0 | . | .
CCC1(c2ccccc2)NC(=O)N(CC(=O)Nc2cccnc2Cl)C1=O (configuration not stated) | 2 | . | 4 | . | -3 | . | .
Cc1ccc(OCc2nnc(SCC(=O)Nc3sc(C)c(C)c3C#N)n2C)cc1 | 0 | 0 | 21* | 1 | -19 | -1 | -1
O=C(CNC(=O)c1ccc(Br)o1)NNC(=O)c1ccc(Br)cc1 | 1 | . | 1 | . | -1 | . | .
O=[N+]([O-])c1ccc(O)c(-c2cc(C(F)(F)F)nc(-c3ccccc3)n2)c1 | 16 | . | 26* | . | -23 | 15 | 12
FC(F)(F)c1cccc(-c2nc3nc(Cl)c(Cl)nc3[nH]2)c1 | 11 | 32* | 22* | 14* | -25 | 14 | 10
COc1ccc(C(CCNCc2ccc(OC(C)C)cc2)c2ccccc2OC)cc1 (configuration not stated) | 15 | . | 22* | . | -18 | 12 | 9
O=C1/C(=C/c2ccccc2)N=C(N2CCOCC2)N1c1cccc(Cl)c1 | 7 | -2 | 26* | -1 | -10 | 10 | 7
Cc1ccc(S(=O)(=O)Nc2ccccc2N(C)S(=O)(=O)c2ccc(C)cc2)cc1 | 2 | . | 3 | . | -16 | . | .
CC(NC(=O)CN1CCOCC1)c1ccccc1 (configuration not stated) | 1 | . | 21* | . | 1 | 0 | 0
COc1ccc(CNC(=O)c2cccnc2Sc2ccc(Cl)cc2)cc1 | 10 | 1 | 22* | -1 | -10 | 5 | 5
Cc1cccc(OCC(=O)N(C)c2c(N)n(Cc3ccccc3)c(=O)[nH]c2=O)c1C | 0 | . | 1 | . | 0 | . | .
COC(=O)C1=C(C)N(Cc2ccccc2)C(=NCc2ccccc2)N[C@H]1c1cccc(F)c1 | 9 | . | 20* | . | -10 | 9 | 5
O=C(CNC(=O)c1ccccc1F)OCn1nnc2ccccc2c1=O | 0 | . | 1 | . | 0 | . | .
CCn1ncc(S(=O)(=O)Nc2cc(Cl)ccc2C)c1C | 1 | . | 2 | . | -5 | . | .
Cc1ccccc1NC(=O)c1nnn(-c2ccc3c(c2)OCCO3)c1N | 9 | . | 21* | . | -16 | 2 | 2
CCOC(=O)/C(C#N)=C/Nc1ccccc1NS(=O)(=O)c1ccc(C)c(C)c1 | 0 | -2 | 1 | 0 | -4 | . | .
CC(=O)C1=C(c2ccccc2)NC(=S)NC1c1cc(Cl)c(OC(C)C)c(Cl)c1 (configuration not stated) | 16 | 15 | 20* | 4 | -8 | 17 | 15
Cc1cc(C)c(C)c(S(=O)(=O)NCCCn2ccnc2)c1C | 2 | . | 4 | . | 8 | . | .
CCOc1cc(CNC2CCCC2)cc(Cl)c1OCc1ccc(F)cc1 | 10 | 0 | 21* | 1 | -12 | 6 | 4
CC1CCc2c(sc3[nH]c(=S)n(C)c(=O)c23)C1 (configuration not stated) | -2 | . | -2 | . | 4 | . | .
COC(=O)C(NC(=O)c1ccccc1C)(Nc1ncc(S(=O)(=O)c2ccc([N+](=O)[O-])cc2)s1)C(F)(F)F (configuration not stated) | 20 | 5 | 26* | 6 | -23 | 16 | 9
Cc1ccsc1/C=N/NC(=O)c1nnn(-c2nonc2N)c1C(C)C | 5 | . | 22* | . | -14 | 0 | 1
Cc1cc(Cl)ccc1N=c1ssnc1Cl | 10 | 2 | 21* | 1 | -9 | 21* | 16
CC(Oc1cccc(Cl)c1)C(=O)Nc1ccc(S(=O)(=O)NC2=NCCCCC2)cc1 (configuration not stated) | 10 | . | 14 | . | -16 | . | .
CC(C)[C@H](NS(=O)(=O)c1ccccc1)C(=O)OCC(=O)NC(=O)NC1CCCCC1 | 6 | . | 5 | . | -9 | . | .

High-throughput results: PubChem BioAssay, The Scripps Research Institute Molecular Screening Center
